Reference: ChEMBL document CHEMBL1914430, “Synthesis of some new 1,3,5-trisubstituted pyrazolines bearing benzene sulfonamide as anticancer and anti-inflammatory agents” (Bioorg Med Chem Lett, 2011)

What was measured:
Format in all cases: functional
PC-3 = assay: Anticancer activity against human PC3 cells after 48 hrs; settings: PC-3, 48 h
Method in brief: (§1)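 NCI 60-line panel protocol with a 48 h incubation. Per line: GI50 = concentration giving 50% decrease in net cell growth; TGI = total growth inhibition; LC50 = net 50% loss of initial cells. When the level was not reached or was exceeded, the value is given as greater or less than the highest or lowest concentration tested.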

RPMI-8226 = assay: Anticancer activity against human RPMI8226 cells after 48 hrs; settings: RPMI-8226, 48 h; method in brief: as §1
786-0 = assay: Anticancer activity against human 786-0 cells after 48 hrs; settings: 786-0, 48 h
Method in brief: (§2)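 NCI Drug Evaluation Branch 60-cell-line screen across leukemia, melanoma, lung, colon, CNS, ovarian, renal, prostate and breast panels. The incubation period is 48 h. Parameters are derived from dose–response data: GI50 is the concentration giving 50% decrease in net growth, TGI is total growth inhibition, and LC50 is net 50% loss of initial cells. Values beyond the tested range are reported as greater or less than the maximum or minimum concentration.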

SK-MEL-5 = assay: Anticancer activity against human SK-MEL-5 cells after 48 hrs; settings: SK-MEL-5, 48 h; method in brief: as §1
SNB-19 = assay: Anticancer activity against human SNB19 cells after 48 hrs; settings: SNB-19, 48 h; method in brief: as §1
DU-145 = assay: Anticancer activity against human DU145 cells after 48 hrs; settings: DU-145, 48 h; method in brief: as §2
MOLT-4 = assay: Anticancer activity against human MOLT4 cells after 48 hrs; settings: MOLT-4, 48 h; method in brief: as §1
NCI-H322M = assay: Anticancer activity against human NCI-H322M cells after 48 hrs; method in brief: as §1
HOP-92 = assay: Anticancer activity against human HOP92 cells after 48 hrs; settings: HOP-92, 48 h; method in brief: as §2
NCI-H460 = assay: Anticancer activity against human NCI-H460 cells after 48 hrs; settings: NCI-H460, 48 h; method in brief: as §1
T47D = assay: Anticancer activity against human T47D cells after 48 hrs
Method in brief: (§3)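 NCI ~60 human tumour cell line panel with a 48 h incubation. GI50 is the concentration giving a 50% fall in net growth, TGI gives total growth inhibition, and LC50 gives a net 50% loss of initial cells. An effect not reached or exceeded is reported as greater or less than the highest or lowest concentration tested.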

RXF 393 = assay: Anticancer activity against human RXF393 cells after 48 hrs; settings: RXF 393, 48 h; method in brief: as §1
HOP-62 = assay: Anticancer activity against human HOP62 cells after 48 hrs; settings: HOP-62, 48 h; method in brief: as §2
NCI/ADR-RES = assay: Anticancer activity against human NCI/ADR-RES cells after 48 hrs; method in brief: as §1
SF-295 = assay: Anticancer activity against human SF295 cells after 48 hrs; settings: SF-295, 48 h; method in brief: as §1
LOX IMVI = assay: Anticancer activity against human LOXIMVI cells after 48 hrs; method in brief: as §2
Malme-3M = assay: Anticancer activity against human MALME-3M cells after 48 hrs; method in brief: as §2
HCC 2998 = assay: Anticancer activity against human HCC2998 cells after 48 hrs; settings: HCC 2998, 48 h; method in brief: as §2
UO-31 = assay: Anticancer activity against human UO31 cells after 48 hrs; settings: UO-31, 48 h; method in brief: as §3
UACC-62 = assay: Anticancer activity against human UACC62 cells after 48 hrs; settings: UACC-62, 48 h; method in brief: as §3
NCI-H23 = assay: Anticancer activity against human NCI-H23 cells after 48 hrs; settings: NCI-H23, 48 h; method in brief: as §1
SNB-75 = assay: Anticancer activity against human SNB75 cells after 48 hrs; settings: SNB-75, 48 h; method in brief: as §1
[1] = Anticancer activity against human Hs 578T cells after 48 hrs; method in brief: as §2
SW-620 = assay: Anticancer activity against human SW620 cells after 48 hrs; settings: SW-620, 48 h; method in brief: as §1
OVCAR-8 = assay: Anticancer activity against human OVCAR8 cells after 48 hrs; settings: OVCAR-8, 48 h; method in brief: as §1
K562 = assay: Anticancer activity against human K562 cells after 48 hrs; settings: K562, 48 h; method in brief: as §2
MDA-MB-435 = assay: Anticancer activity against human MDA-MB-435 cells after 48 hrs; settings: MDA-MB-435, 48 h; method in brief: as §2
A498 = assay: Anticancer activity against human A498 cells after 48 hrs; settings: A498, 48 h; method in brief: as §2
SF-539 = assay: Anticancer activity against human SF539 cells after 48 hrs; settings: SF-539, 48 h; method in brief: as §1
ACHN = assay: Anticancer activity against human ACHN cells after 48 hrs; method in brief: as §2
COLO 205 = assay: Anticancer activity against human COLO205 cells after 48 hrs; settings: COLO 205, 48 h; method in brief: as §2
OVCAR-4 = assay: Anticancer activity against human OVCAR4 cells after 48 hrs; settings: OVCAR-4, 48 h; method in brief: as §1
[2] = read-out: LC50 (the source's name)

Q: For `Cc1cc(O)c(C2=NN(c3ccc(S(N)(=O)=O)cc3)C(c3ccccc3Cl)C2)cc1Cl` (stereo not drawn), which GI50 (PC-3) is on record?
A: 1.58 µM

Q: And the TGI (PC-3)?
A: 3.32 µM

Q: And the CC50 (PC-3; [2])?
A: 6.98 µM

Q: And the GI50 (RPMI-8226)?
A: 2.97 µM

Q: And the LC50 (concentration for net 50% loss of initial cells) (RPMI-8226)?
A: > 100 µM

Q: What about the TGI (RPMI-8226) of the same compound?
A: 8.35 µM

Q: And the GI50 (786-0)?
A: 2.25 µM

Q: What about the TGI (786-0) of the same compound?
A: 4.52 µM

Q: What about the CC50 (786-0; [2]) of the same compound?
A: 9.1 µM

Q: What about the GI50 (SK-MEL-5) of the same compound?
A: 3.85 µM

Q: What about the LC50 (SK-MEL-5) of the same compound?
A: 36 µM

Q: What about the TGI (SK-MEL-5) of the same compound?
A: 12.3 µM

Q: What about the GI50 (SNB-19) of the same compound?
A: 3.54 µM

Q: What about the TGI (SNB-19) of the same compound?
A: 16.3 µM

Q: What about the CC50 (SNB-19; [2]) of the same compound?
A: 92.3 µM

Q: And the GI50 (DU-145)?
A: 2.01 µM

Q: And the LC50 (concentration causing net 50% loss of initial cells) (DU-145)?
A: 7.35 µM

Q: What about the TGI (DU-145) of the same compound?
A: 3.85 µM

Q: What about the GI50 (MOLT-4) of the same compound?
A: 4.04 µM

Q: What about the LC50 (MOLT-4) of the same compound?
A: > 100 µM

Q: And the TGI (MOLT-4)?
A: > 100 µM

Q: What about the GI50 (NCI-H322M) of the same compound?
A: 2.19 µM

Q: What about the LC50 (net 50% loss of initial cells) (NCI-H322M) of the same compound?
A: 22 µM

Q: And the TGI (NCI-H322M)?
A: 5.06 µM

Q: What about the GI50 (HOP-92) of the same compound?
A: 1.94 µM

Q: And the TGI (HOP-92)?
A: 6.32 µM

Q: And the CC50 (HOP-92; [2])?
A: 3.12 µM

Q: And the GI50 (NCI-H460)?
A: 2.16 µM

Q: And the LC50 (50% lethal concentration) (NCI-H460)?
A: 8.21 µM

Q: What about the TGI (NCI-H460) of the same compound?
A: 4.21 µM

Q: And the GI50 (T47D)?
A: 2.81 µM

Q: What about the TGI (T47D) of the same compound?
A: 10.3 µM

Q: What about the CC50 (T47D; [2]) of the same compound?
A: 82.3 µM

Q: And the GI50 (RXF 393)?
A: 3.09 µM

Q: What about the LC50 (RXF 393) of the same compound?
A: > 100 µM

Q: What about the TGI (RXF 393) of the same compound?
A: 8.22 µM

Q: What about the GI50 (HOP-62) of the same compound?
A: 2.03 µM

Q: And the LC50 (concentration for 50% net loss of initial cells) (HOP-62)?
A: 8.53 µM

Q: And the TGI (HOP-62)?
A: 4.16 µM

Q: What about the GI50 (NCI/ADR-RES) of the same compound?
A: 2.7 µM

Q: What about the TGI (NCI/ADR-RES) of the same compound?
A: 6.85 µM

Q: What about the CC50 (NCI/ADR-RES; [2]) of the same compound?
A: 38.8 µM

Q: What about the GI50 (SF-295) of the same compound?
A: 1.59 µM

Q: What about the LC50 (concentration giving net 50% loss of initial cells) (SF-295) of the same compound?
A: 6.34 µM

Q: And the TGI (SF-295)?
A: 3.18 µM

Q: And the GI50 (LOX IMVI)?
A: 1.78 µM

Q: What about the TGI (LOX IMVI) of the same compound?
A: 3.21 µM

Q: What about the CC50 (LOX IMVI; [2]) of the same compound?
A: 5.8 µM

Q: And the GI50 (Malme-3M)?
A: 2.62 µM

Q: And the TGI (Malme-3M)?
A: 6.46 µM

Q: And the CC50 (Malme-3M; [2])?
A: > 100 µM

Q: What about the GI50 (HCC 2998) of the same compound?
A: 2.1 µM

Q: What about the LC50 (net 50% loss of initial cells) (HCC 2998) of the same compound?
A: 7.3 µM

Q: What about the TGI (HCC 2998) of the same compound?
A: 3.91 µM

Q: What about the GI50 (UO-31) of the same compound?
A: 2.66 µM

Q: What about the TGI (UO-31) of the same compound?
A: 16.2 µM

Q: What about the CC50 (UO-31; [2]) of the same compound?
A: 48 µM

Q: And the GI50 (UACC-62)?
A: 3.71 µM

Q: And the LC50 (UACC-62)?
A: 43.4 µM

Q: And the TGI (UACC-62)?
A: 14.4 µM

Q: What about the GI50 (NCI-H23) of the same compound?
A: 1.79 µM

Q: And the LC50 (concentration killing 50% of initial cells) (NCI-H23)?
A: 7.13 µM

Q: And the TGI (NCI-H23)?
A: 3.58 µM

Q: What about the GI50 (SNB-75) of the same compound?
A: 2.23 µM

Q: What about the TGI (SNB-75) of the same compound?
A: 8.83 µM

Q: And the CC50 (SNB-75; [2])?
A: 63.6 µM

Q: What about the GI50 [1] of the same compound?
A: 3.28 µM

Q: What about the CC50 [1, 2] of the same compound?
A: > 100 µM

Q: What about the GI50 (SW-620) of the same compound?
A: 1.97 µM

Q: What about the TGI (SW-620) of the same compound?
A: 4.1 µM

Q: And the GI50 (OVCAR-8)?
A: 2.94 µM

Q: What about the TGI (OVCAR-8) of the same compound?
A: 11.2 µM

Q: What about the CC50 (OVCAR-8; [2]) of the same compound?
A: > 100 µM

Q: And the GI50 (K562)?
A: 3.26 µM

Q: What about the LC50 (concentration killing 50% of initial cells) (K562) of the same compound?
A: > 100 µM

Q: And the GI50 (MDA-MB-435)?
A: 1.85 µM

Q: What about the TGI (MDA-MB-435) of the same compound?
A: 3.92 µM

Q: What about the CC50 (MDA-MB-435; [2]) of the same compound?
A: 8.32 µM

Q: And the GI50 (A498)?
A: 5.01 µM

Q: And the TGI (A498)?
A: 20.5 µM

Q: What about the CC50 (A498; [2]) of the same compound?
A: 61.4 µM

Q: What about the GI50 (SF-539) of the same compound?
A: 1.79 µM

Q: What about the LC50 (concentration causing net 50% loss of initial cells) (SF-539) of the same compound?
A: 5.9 µM

Q: What about the TGI (SF-539) of the same compound?
A: 3.25 µM

Q: What about the GI50 (ACHN) of the same compound?
A: 3.34 µM

Q: What about the TGI (ACHN) of the same compound?
A: 11 µM

Q: And the CC50 (ACHN; [2])?
A: 34.3 µM

Q: And the GI50 (COLO 205)?
A: 1.81 µM

Q: And the LC50 (concentration giving net 50% loss of initial cells) (COLO 205)?
A: 6.03 µM

Q: And the TGI (COLO 205)?
A: 3.31 µM

Q: What about the GI50 (OVCAR-4) of the same compound?
A: 2.73 µM

Q: What about the LC50 (OVCAR-4) of the same compound?
A: 40 µM

Q: And the TGI (OVCAR-4)?
A: 8.48 µM
